Results published in ChEMBL document CHEMBL4689842, “EUbOPEN Chemogenomics Library wave 1” (2021).

Test system: U2OS
Assay: Multiplex assay against U2OS
Type: toxicity, cell-based
Conditions: human
How it was run: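 Values for tubulin, mitochondrial-mass and membrane-permeability phenotypes are per cents of cells with healthy nuclei. These cells were identified by CellPathfinder machine-learning gating of live cells that had been stained at seeding with Hoechst33342, BioTracker Green Microtubule Cytoskeleton Dye, MitoTracker Red and Annexin V Alexa Fluor 680 and imaged on a CQ1 microscope at 37°C and 5% CO2 after compound addition. The gating first set Hoechst high-intensity objects apart from normal cells, then split normal cells into healthy, pyknosed or fragmented nuclei, and pyknosed cells into mitotic or apoptotic.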

[1] = 12 h, 1 µM, compound concentration 1 uM, replicate 1
[2] = 12 h, 1 µM, compound concentration 1 uM, replicate 2
[3] = 12 h, 10 µM, compound concentration 10 uM, replicate 1
[4] = 12 h, 10 µM, compound concentration 10 uM, replicate 2
[5] = 24 h, 1 µM, compound concentration 1 uM, replicate 1
[6] = 24 h, 1 µM, compound concentration 1 uM, replicate 2
[7] = 24 h, 10 µM, compound concentration 10 uM, replicate 1
[8] = 24 h, 10 µM, compound concentration 10 uM, replicate 2
[9] = 48 h, 1 µM, compound concentration 1 uM, replicate 1
[10] = 48 h, 1 µM, compound concentration 1 uM, replicate 2
[11] = 48 h, 10 µM, compound concentration 10 uM, replicate 1
[12] = 48 h, 10 µM, compound concentration 10 uM, replicate 2

Compound: Cc1ccc(C)c(Oc2ccncc2C(=O)N2CCN(C3CC3)c3ccccc32)c1
- Population Apoptotic (%) [1]: 53%
- Population Fragmented Nuclei (%) [1]: 10%
- Population Healthy Nuclei (%) [1]: 77%
- Population Hoechst High Intensity Objects (%) [1]: 7%
- Population Normal (%) [1]: 92%
- Total Cell Count [1]: 135
- Population Apoptotic (%) [2]: 66%
- Population Healthy Nuclei (%) [2]: 75%
- Population Hoechst High Intensity Objects (%) [2]: 10%
- Population Normal (%) [2]: 89%
- Total Cell Count [2]: 73
- Population Apoptotic (%) [3]: 48%
- Population Fragmented Nuclei (%) [3]: 15%
- Population Healthy Nuclei (%) [3]: 61%
- Population Hoechst High Intensity Objects (%) [3]: 6%
- Population Mitotic Cells (%) [3]: 51%
- Population Normal (%) [3]: 93%
- Total Cell Count [3]: 132
- Population Apoptotic (%) [4]: 33%
- Population Fragmented Nuclei (%) [4]: 6%
- Population Healthy Nuclei (%) [4]: 72%
- Population Hoechst High Intensity Objects (%) [4]: 3%
- Population Normal (%) [4]: 96%
- Total Cell Count [4]: 59
- Population Apoptotic (%) [5]: 47%
- Population Fragmented Nuclei (%) [5]: 8%
- Population Healthy Nuclei (%) [5]: 76%
- Population Hoechst High Intensity Objects (%) [5]: 3%
- Population Mitotic Cells (%) [5]: 52%
- Population Normal (%) [5]: 96%
- Total Cell Count [5]: 137
- Population Apoptotic (%) [6]: 42%
- Population Fragmented Nuclei (%) [6]: 27%
- Population Healthy Nuclei (%) [6]: 60%
- Population Hoechst High Intensity Objects (%) [6]: 6%
- Population Normal (%) [6]: 93%
- Total Cell Count [6]: 71
- Population Apoptotic (%) [7]: 51%
- Population Healthy Nuclei (%) [7]: 50%
- Population Hoechst High Intensity Objects (%) [7]: 10%
- Population Mitotic Cells (%) [7]: 48%
- Population Normal (%) [7]: 89%
- Total Cell Count [7]: 152
- Population Apoptotic (%) [8]: 53%
- Population Healthy Nuclei (%) [8]: 66%
- Population Hoechst High Intensity Objects (%) [8]: 7%
- Population Normal (%) [8]: 92%
- Total Cell Count [8]: 65
- Population Apoptotic (%) [9]: 46%
- Population Fragmented Nuclei (%) [9]: 4%
- Population Healthy Nuclei (%) [9]: 82%
- Population Hoechst High Intensity Objects (%) [9]: 3%
- Population Mitotic Cells (%) [9]: 53%
- Population Normal (%) [9]: 96%
- Total Cell Count [9]: 139
- Population Apoptotic (%) [10]: 36%
- Population Fragmented Nuclei (%) [10]: 6%
- Population Healthy Nuclei (%) [10]: 79%
- Population Hoechst High Intensity Objects (%) [10]: 4%
- Population Mitotic Cells (%) [10]: 63%
- Population Normal (%) [10]: 95%
- Total Cell Count [10]: 69
- Population Apoptotic (%) [11]: 61%
- Population Fragmented Nuclei (%) [11]: 14%
- Population Healthy Nuclei (%) [11]: 42%
- Population Hoechst High Intensity Objects (%) [11]: 9%
- Population Mitotic Cells (%) [11]: 38%
- Population Normal (%) [11]: 90%
- Total Cell Count [11]: 213
- Population Apoptotic (%) [12]: 33%
- Population Fragmented Nuclei (%) [12]: 22%
- Population Healthy Nuclei (%) [12]: 55%
- Population Hoechst High Intensity Objects (%) [12]: 1%
- Population Normal (%) [12]: 98%
- Total Cell Count [12]: 83

Compound: O=C(c1cc2c(cc1F)OC(c1ccc(F)cc1)(c1ccc(Cl)cc1Cl)O2)N1CCOCC1 (stereo unspecified)
- Population Apoptotic (%) [1]: 57%
- Population Fragmented Nuclei (%) [1]: 19%
- Population Healthy Nuclei (%) [1]: 67%
- Population Hoechst High Intensity Objects (%) [1]: 10%
- Population Membrane Permeable-Phenotype (%) [1]: 7%
- Population Mitochondria Different-Phenotype (%) [1]: 17%
- Population Mitotic Cells (%) [1]: 42%
- Population Normal (%) [1]: 89%
- Population Pyknosed Nuclei (%) [1]: 13%
- Total Cell Count [1]: 120
- Population Apoptotic (%) [2]: 50%
- Population Fragmented Nuclei (%) [2]: 18%
- Population Healthy Nuclei (%) [2]: 68%
- Population Hoechst High Intensity Objects (%) [2]: 7%
- Population Membrane Permeable-Phenotype (%) [2]: 9%
- Population Mitochondria Different-Phenotype (%) [2]: 12%
- Population Mitotic Cells (%) [2]: 50%
- Population Normal (%) [2]: 92%
- Population Pyknosed Nuclei (%) [2]: 12%
- Population Tubulin-Different-Phenotype (%) [2]: 15%
- Total Cell Count [2]: 78
- Population Apoptotic (%) [3]: 50%
- Population Healthy Nuclei (%) [3]: 67%
- Population Hoechst High Intensity Objects (%) [3]: 8%
- Population Membrane Permeable-Phenotype (%) [3]: 46%
- Population Mitotic Cells (%) [3]: 50%
- Population Normal (%) [3]: 91%
- Population Pyknosed Nuclei (%) [3]: 21%
- Total Cell Count [3]: 116
- Population Apoptotic (%) [4]: 71%
- Population Fragmented Nuclei (%) [4]: 10%
- Population Healthy Nuclei (%) [4]: 78%
- Population Hoechst High Intensity Objects (%) [4]: 4%
- Population Membrane Permeable-Phenotype (%) [4]: 47%
- Population Mitochondria Different-Phenotype (%) [4]: 96%
- Population Mitotic Cells (%) [4]: 28%
- Population Normal (%) [4]: 95%
- Population Pyknosed Nuclei (%) [4]: 10%
- Population Tubulin-Different-Phenotype (%) [4]: 100%
- Total Cell Count [4]: 52
- Population Apoptotic (%) [5]: 44%
- Population Fragmented Nuclei (%) [5]: 17%
- Population Healthy Nuclei (%) [5]: 68%
- Population Hoechst High Intensity Objects (%) [5]: 7%
- Population Membrane Permeable-Phenotype (%) [5]: 5%
- Population Mitochondria Different-Phenotype (%) [5]: 14%
- Population Mitotic Cells (%) [5]: 55%
- Population Normal (%) [5]: 92%
- Population Pyknosed Nuclei (%) [5]: 14%
- Population Tubulin-Different-Phenotype (%) [5]: 12%
- Total Cell Count [5]: 130
- Population Apoptotic (%) [6]: 33%
- Population Fragmented Nuclei (%) [6]: 5%
- Population Healthy Nuclei (%) [6]: 88%
- Population Hoechst High Intensity Objects (%) [6]: 10%
- Population Membrane Permeable-Phenotype (%) [6]: 10%
- Population Mitochondria Different-Phenotype (%) [6]: 15%
- Population Mitotic Cells (%) [6]: 66%
- Population Normal (%) [6]: 89%
- Population Pyknosed Nuclei (%) [6]: 5%
- Population Tubulin-Different-Phenotype (%) [6]: 21%
- Total Cell Count [6]: 85
- Population Apoptotic (%) [7]: 67%
- Population Fragmented Nuclei (%) [7]: 16%
- Population Healthy Nuclei (%) [7]: 55%
- Population Hoechst High Intensity Objects (%) [7]: 8%
- Population Membrane Permeable-Phenotype (%) [7]: 48%
- Population Mitochondria Different-Phenotype (%) [7]: 98%
- Population Mitotic Cells (%) [7]: 32%
- Population Normal (%) [7]: 91%
- Population Pyknosed Nuclei (%) [7]: 28%
- Population Tubulin-Different-Phenotype (%) [7]: 100%
- Total Cell Count [7]: 137
- Population Apoptotic (%) [8]: 66%
- Population Fragmented Nuclei (%) [8]: 8%
- Population Healthy Nuclei (%) [8]: 62%
- Population Hoechst High Intensity Objects (%) [8]: 6%
- Population Membrane Permeable-Phenotype (%) [8]: 64%
- Population Mitochondria Different-Phenotype (%) [8]: 100%
- Population Mitotic Cells (%) [8]: 33%
- Population Normal (%) [8]: 93%
- Population Pyknosed Nuclei (%) [8]: 29%
- Total Cell Count [8]: 58
- Population Apoptotic (%) [9]: 62%
- Population Fragmented Nuclei (%) [9]: 14%
- Population Healthy Nuclei (%) [9]: 75%
- Population Hoechst High Intensity Objects (%) [9]: 7%
- Population Membrane Permeable-Phenotype (%) [9]: 4%
- Population Mitochondria Different-Phenotype (%) [9]: 11%
- Population Mitotic Cells (%) [9]: 37%
- Population Normal (%) [9]: 92%
- Population Pyknosed Nuclei (%) [9]: 9%
- Population Tubulin-Different-Phenotype (%) [9]: 9%
- Total Cell Count [9]: 127
- Population Apoptotic (%) [10]: 60%
- Population Fragmented Nuclei (%) [10]: 8%
- Population Healthy Nuclei (%) [10]: 84%
- Population Hoechst High Intensity Objects (%) [10]: 4%
- Population Membrane Permeable-Phenotype (%) [10]: 6%
- Population Mitochondria Different-Phenotype (%) [10]: 13%
- Population Mitotic Cells (%) [10]: 40%
- Population Normal (%) [10]: 96%
- Population Pyknosed Nuclei (%) [10]: 6%
- Population Tubulin-Different-Phenotype (%) [10]: 16%
- Total Cell Count [10]: 78
- Population Apoptotic (%) [11]: 57%
- Population Fragmented Nuclei (%) [11]: 20%
- Population Healthy Nuclei (%) [11]: 44%
- Population Hoechst High Intensity Objects (%) [11]: 14%
- Population Membrane Permeable-Phenotype (%) [11]: 65%
- Population Mitochondria Different-Phenotype (%) [11]: 93%
- Population Mitotic Cells (%) [11]: 42%
- Population Normal (%) [11]: 85%
- Population Pyknosed Nuclei (%) [11]: 34%
- Population Tubulin-Different-Phenotype (%) [11]: 100%
- Total Cell Count [11]: 179
- Population Apoptotic (%) [12]: 71%
- Population Fragmented Nuclei (%) [12]: 17%
- Population Healthy Nuclei (%) [12]: 50%
- Population Hoechst High Intensity Objects (%) [12]: 8%
- Population Membrane Permeable-Phenotype (%) [12]: 76%
- Population Mitochondria Different-Phenotype (%) [12]: 100%
- Population Mitotic Cells (%) [12]: 28%
- Population Normal (%) [12]: 91%
- Population Pyknosed Nuclei (%) [12]: 31%
- Total Cell Count [12]: 75
